Common to all, as to type: functional, cell-based
One assay deals with HCT-8. Kind of assay: Cytotoxicity against human HCT8 cells after 96 hrs by MTT assay. The conditions noted are these: HCT-8, 96 h. The essentials:
(§1)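 Cells kept in RPMI 1640 with 10% FBS, L-glutamine, penicillin/streptomycin at 37 °C, 5% CO2. 1.5 × 10³ cells/well seeded; after 24 h compounds added in DMSO at five final concentrations (0.01-10 […]), triplicate wells, 96 h exposure. MTT (0.5 mg/mL) 4 h at 37 °C, formazan dissolved in DMSO, A570 read. IC50 = 50% OD reduction vs control from dose-response curve.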
(Formazan colour is commonly taken as a measure of viable cells.)

Another assay concerns Bel-7402. Kind of assay: Cytotoxicity against human Bel7402 cells after 96 hrs by MTT assay. The conditions noted are these: Bel-7402, 96 h. The essentials: as §1
The test system of the next assay is BGC-823. In words: Cytotoxicity against human BGC823 cells after 96 hrs by MTT assay. To be noted: BGC-823, 96 h. The essentials:
as §1

Another assay relates to A549. Kind of assay: Cytotoxicity against human A549 cells after 96 hrs by MTT assay. To be noted: A549, 96 h. The essentials: as §1
A further assay concerns A2780. In words: Cytotoxicity against human A2780 cells after 96 hrs by MTT assay. The conditions noted are these: A2780, 96 h. The essentials: as §1

The text below walks through data of ChEMBL document CHEMBL1151417, “Cytotoxic triterpenoid glycosides from the roots of Gordonia chrysandra” (J Nat Prod, 2009).

Molecules are shown by their SMILES.

For orientation: IC50 means the point on the concentration scale where inhibition reaches its midpoint. A higher IC50 goes with weaker potency. For the compound `C/C=C(/C)C(=O)O[C@H]1[C@H](OC(=O)/C(C)=C\C)[C@]2(CO)[C@H](O)C[C@]3(C)C(=CC[C@@H]4[C@@]5(C)CC[C@H](O[C@@H]6O[C@H](C(=O)O)[C@@H](O)[C@H](O[C@@H]7OC[C@H](O)[C@H](O)[C@H]7O)[C@H]6O)[C@@](C)(CO)[C@@H]5CC[C@]43C)[C@@H]2CC1(C)C` [GORDONOSIDE A], the IC50 was more than 10 µM with HCT-8; 4.7 µM in the assay with Bel-7402; more than 10 µM in the assay with BGC-823; more than 10 µM in the assay with A549; 5.5 µM with A2780.
For `C/C=C(/C)C(=O)O[C@H]1[C@H](OC(=O)/C(C)=C\C)[C@]2(CO)[C@H](O)[C@H](O)[C@]3(C)C(=CC[C@@H]4[C@@]5(C)CC[C@H](O[C@@H]6O[C@H](C(=O)O)[C@@H](O)[C@H](O[C@@H]7OC[C@H](O)[C@H](O)[C@H]7O)[C@H]6O)[C@@](C)(C(=O)OC)[C@@H]5CC[C@]43C)[C@@H]2CC1(C)C` [GORDONOSIDE G], the IC50 in the assay on HCT-8, in the assay with Bel-7402, in the assay on BGC-823, in the assay on A549 and with A2780 was more than 10 µM each time.
Take `C/C=C(/C)C(=O)O[C@H]1[C@H](OC(=O)/C(C)=C\C)[C@]2(CO)[C@H](OC(C)=O)C[C@]3(C)C(=CC[C@@H]4[C@@]5(C)CC[C@H](O[C@@H]6O[C@H](C(=O)O)[C@@H](O)[C@H](O[C@@H]7OC[C@H](O)[C@H](O)[C@H]7O)[C@H]6O)[C@@](C)(CO)[C@@H]5CC[C@]43C)[C@@H]2CC1(C)C` [GORDONOSIDE B]: the IC50 in the assay with HCT-8, with Bel-7402, in the assay on BGC-823, in the assay with A549 and with A2780 was more than 10 µM throughout.
For `C/C=C(/C)C(=O)O[C@H]1[C@H](OC(=O)/C(C)=C\C)[C@]2(CO)[C@H](OC(C)=O)C[C@]3(C)C(=CC[C@@H]4[C@@]5(C)CC[C@H](O[C@@H]6O[C@H](C(=O)O)[C@@H](O)[C@H](O[C@@H]7OC[C@H](O)[C@H](O)[C@H]7O)[C@H]6O)C(C)(C)[C@@H]5CC[C@]43C)[C@@H]2CC1(C)C` [GORDONOSIDE D], the half-maximal inhibitory concentration (IC50) with HCT-8, with Bel-7402, in the assay with BGC-823, in the assay with A549 and with A2780 was more than 10 µM throughout.
Consider `CC(=O)O[C@H]1C(=O)[C@@]2(C)[C@H]([C@H](OC(=O)c3ccccc3)[C@]3(O)C[C@H](OC(=O)[C@H](O)[C@@H](NC(=O)c4ccccc4)c4ccccc4)C(C)=C1C3(C)C)[C@]1(OC(C)=O)CO[C@@H]1C[C@@H]2O` [PACLITAXEL], for which the IC50 in the assay on HCT-8 was found to be 3.6 µM; with Bel-7402, 6.3 µM; in the assay with BGC-823, 0.04 µM; with A549, 0.001 µM; with A2780, 0.9 µM.
For the compound `C/C=C(/C)C(=O)O[C@H]1[C@H](OC(=O)/C(C)=C\C)[C@]2(CO)[C@H](O)C[C@]3(C)C(=CC[C@@H]4[C@@]5(C)CC[C@H](O[C@@H]6O[C@H](C(=O)O)[C@@H](O)[C@H](O[C@@H]7OC[C@H](O)[C@H](O)[C@H]7O)[C@H]6O)C(C)(C)[C@@H]5CC[C@]43C)[C@@H]2CC1(C)C` [GORDONOSIDE C], the 50% inhibitory concentration (IC50) is 1.2 µM in the assay with HCT-8; 0.7 µM in the assay on Bel-7402; 2.5 µM in the assay with BGC-823; 1.8 µM in the assay with A549; 0.4 µM in the assay with A2780.
Taken in the same sequence, the figures for `C/C=C(/C)C(=O)O[C@H]1[C@H](OC(=O)/C(C)=C\C)[C@]2(CO)[C@H](O)C[C@]3(C)C(=CC[C@@H]4[C@@]5(C)CC[C@H](O[C@@H]6O[C@H](C(=O)O)[C@@H](O)[C@H](O[C@@H]7OC[C@H](O)[C@H](O)[C@H]7O)[C@H]6O)[C@@](C)(C=O)[C@@H]5CC[C@]43C)[C@@H]2CC1(C)C` [GORDONOSIDE E] were 2.7 µM, 1.1 µM, more than 10 µM, more than 10 µM and 2 µM.
`C/C=C(/C)C(=O)O[C@H]1[C@H](OC(=O)/C(C)=C\C)[C@]2(CO)[C@H](O)C[C@]3(C)C(=CC[C@@H]4[C@@]5(C)CC[C@H](O[C@@H]6O[C@H](C(=O)O)[C@@H](O)[C@H](O[C@@H]7OC[C@H](O)[C@H](O)[C@H]7O)[C@H]6O)[C@@](C)(C(=O)OC)[C@@H]5CC[C@]43C)[C@@H]2CC1(C)C` [GORDONOSIDE F]: the IC50 in the assay with HCT-8 is more than 10 µM; in the assay with Bel-7402, 1.3 µM; in the assay with BGC-823 it was more than 10 µM; in the assay on A549 it was more than 10 µM; with A2780, 2 µM.
